Measurements collected from several papers.
Each line is one published result; the experiments were not run side by side.
Cell line: Vero
Read-out: cell growth or viability

SMILES | method | time | IC50 [µM]
COC(=O)c1ccc(NC(=O)Cn2c(=O)c3cc(I)ccc3n(Cc3ccccc3)c2=O)cc1 | – | – | 50.2
Cc1ncc(CN2CCN(Cc3ccccn3)CC2)c2cc(C(=O)c3ccc4c(c3)OCCO4)oc12 | MTT | 72 h | 50.1
COc1ccc(NC(=O)C2=C(C)NC(C)=C(C(=O)Nc3ccc(OC)cc3OC)C2c2ccc(Cl)cc2)c(OC)c1 | MTT | – | 76.4
Oc1ccccc1C1CC(c2ccc(Nc3nnc(-c4ccc(Cl)cc4)c4ccccc34)cc2)=NN1 (stereo not shown) | – | – | 4.11
COc1ccc(NC(=O)C2=C(C)NC(C)=C(C(=O)Nc3ccc(OC)cc3OC)C2c2ccco2)c(OC)c1 | MTT | – | 51.6
Cc1ccc2c(-c3cc4c(CN5CCN(Cc6ccccn6)CC5)cnc(C)c4o3)cc(=O)oc2c1 | MTT | 72 h | 60.4
COc1ccc(C2CC(c3ccc(Nc4nnc(-c5ccc(Cl)cc5)c5ccccc45)cc3)=NN2)cc1 (stereo not shown) | – | – | 3.22
COc1ccc(NC(=O)C2=C(C)NC(C)=C(C(=O)Nc3cc(OC)c(Cl)cc3OC)C2c2ccc(Cl)cc2)c(OC)c1 (stereo not shown) | MTT | – | 54
C=CCn1c(=O)n(CC(=O)Nc2ccc(-n3nc(C)cc3C)cc2)c(=O)c2cc(I)ccc21 | – | – | 43.4
COc1ccc(NC(=O)C2=C(C)NC(C)=C(C(=O)Nc3cc(OC)c(Cl)cc3OC)C2c2ccccc2)c(OC)c1 (stereo not shown) | MTT | – | 59.6
Cc1ccc2c(-c3cc4c(CNCc5cccnc5)cnc(C)c4o3)cc(=O)oc2c1C | MTT | 72 h | 98.5
COc1cc(NC(=O)C2=C(C)NC(C)=C(C(=O)Nc3cc(OC)c(Cl)cc3OC)C2c2ccccc2)c(OC)cc1Cl | MTT | – | 42.2
S=c1nc(-c2ccc(Nc3nnc(-c4ccc(Cl)cc4)c4ccccc34)cc2)cc(-c2ccccc2)[nH]1 | – | – | 4.12
NNC(=O)c1ccc(NC(=O)Cn2c(=O)c3cc(I)ccc3n(Cc3ccccc3)c2=O)cc1 | – | – | 52.1
COc1ccc(NC(=O)C2=C(C)NC(C)=C(C(=O)Nc3cc(OC)c(Cl)cc3OC)C2c2ccc(O)cc2)c(OC)c1 (stereo not shown) | MTT | – | 60.2
Oc1ccc(C2CC(c3ccc(Nc4nnc(-c5ccc(Cl)cc5)c5ccccc45)cc3)=NN2)cc1 (stereo not shown) | – | – | 4.35
Cc1nnc(-c2ccc(NC(=O)Cn3c(=O)c4cc(I)ccc4n(Cc4ccccc4)c3=O)cc2)o1 | – | – | 46.1
O=c1nc(-c2ccc(Nc3nnc(-c4ccc(Cl)cc4)c4ccccc34)cc2)cc(-c2ccc(Cl)cc2)[nH]1 | – | – | 3
Cc1ncc(CN2CCc3ccccc3C2)c2cc(C(=O)c3ccc4c(c3)OCCO4)oc12 | MTT | 72 h | 181
